“Also recorded” adds a separate entry of the source. Counter-ions that a name gives are not always drawn. Like-named read-outs stand apart in the source and are kept apart here.
Tests used:
[1] = system: Oct; format: in vitro ADME; conditions: suspended rat hepatocytes, 14C-TEA 20μM, 20μM glycyrrhizic acid; for initial 14C-TEA uptake in the presence of inhibitor: 200μM clonidine, 10μM desipramine
[2] = system: suspended WT rat hepatocytes; format: in vitro ADME; conditions: 99mTc-MEB 5μCi/mL, 20μM rifamycin SV, 20μM glycyrrhizic acid, 200μM clonidine, 10μM desipramine, 5μM decynium 22, 10μM ketoprofen
[3] = system: suspended human hepatocytes; format: in vitro ADME; conditions: 99mTc-MEB 5μCi/mL, 20μM rifamycin SV, 200μM clonidine, 10μM desipramine, 5μM decynium 22, 10μM ketoprofen
[4] = system: OATP; assay: Initial uptake of 3H-E217G in suspended human hepatocytes with inhibitors; format: in vitro ADME; conditions: 3H-E217G 1μM, 20μM rifamycin SV
[5] = system: Oatp; format: in vitro ADME; conditions: suspended WT rat hepatocytes; 3H-E217G 1μM; inhibitor 20μM
[6] = system: WT sandwich-cultured rat hepatocytes; assay: 10-min accumulation study; format: in vitro ADME; conditions: 2μM GF120918; siNT- and siBcrp-infected rat SCH
[7] = system: WT rat sandwich-cultured hepatocytes; assay: 20-min efflux study in day 4 WT rat sandwich-cultured hepatocytes; format: in vitro ADME
How it was run: (§1)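 Male Wistar WT or Mrp2-deficient TR⁻ rat hepatocytes were seeded on collagen I 6-well plates (~1.5 × 10^6 cells/well TR, 1.75 × 10^6 WT), overlaid with Matrigel and used on day 4. They were preloaded for 20 min at 37°C with 99mTc probe (5 μCi/mL) in standard HBSS. Efflux then ran 20 min at 37°C in standard (basolateral) or Ca2+-free HBSS (basolateral + canalicular), with 100 μM MK571, 20 μM GF120918 or 0.6% DMSO. Decay-corrected gamma counts of medium and lysate were taken, and efflux was expressed as % of preloaded mass. n=4 WT, 3 TR livers, triplicate.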

[8] = system: human sandwich-cultured hepatocytes; assay: 20-min efflux study in day 7 human sandwich-cultured hepatocytes; format: in vitro ADME
[9] = system: OATP1B3; conditions: inhibition of OATP1B3; cited from earlier work
[10] = molecular target: T1, Oat2 (Rattus norvegicus, UniProt Q5RLM2); assay: 3H-PAH uptake over 60 min in freshly isolated rat hepatocytes; format: in vitro ADME; conditions: 50μM MK571 in the incubation medium
T1 sequence (Q5RLM2 1-535): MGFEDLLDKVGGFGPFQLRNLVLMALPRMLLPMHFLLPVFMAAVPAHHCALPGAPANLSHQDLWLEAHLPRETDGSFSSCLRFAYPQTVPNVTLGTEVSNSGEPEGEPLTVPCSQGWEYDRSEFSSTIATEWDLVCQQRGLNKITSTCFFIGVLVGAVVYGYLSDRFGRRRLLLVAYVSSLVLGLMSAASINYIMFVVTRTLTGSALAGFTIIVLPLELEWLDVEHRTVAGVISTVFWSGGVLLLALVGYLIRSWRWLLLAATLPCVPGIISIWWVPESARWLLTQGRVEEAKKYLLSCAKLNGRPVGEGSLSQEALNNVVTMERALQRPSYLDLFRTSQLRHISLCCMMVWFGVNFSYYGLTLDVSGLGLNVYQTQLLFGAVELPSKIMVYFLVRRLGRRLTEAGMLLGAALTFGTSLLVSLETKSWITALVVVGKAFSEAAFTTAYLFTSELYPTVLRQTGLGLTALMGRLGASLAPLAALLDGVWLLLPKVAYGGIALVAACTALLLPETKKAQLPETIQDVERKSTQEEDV

[11] = system: OCT; assay: Initial uptake of 14C-TEA in suspended human hepatocytes with inhibitors; format: in vitro ADME; conditions: 14C-TEA 20μM, 5μM decynium 22
[12] = system: suspended rat hepatocytes
[13] = system: suspended rat hepatocytes; assay: Preliminary uptake time course in suspended rat hepatocytes sampling over 60min
[14] = system: TR^− rat sandwich-cultured hepatocytes; format: in vitro ADME
How it was run: as §1

[15] = rats, 0.25 mCi dose, 30 min after intravenous administration; cited from earlier work
[16] = cited from earlier work
[17] = TR- rat SCH, 5μCi/mL, 20min preload
[18] = control WT rat SCH, 5μCi/mL, 20min preload
[19] = human SCH, control, 5μCi/mL, 20min preload

Compound: Clc1cccc(Cl)c1N=C1NCCN1 [clonidine]
- initial 14C-TEA uptake in the presence of inhibitor [1]: 23.7 % of control
- initial 99mTc-MEB uptake in the presence of inhibitor [2]: marginal effects
- initial 99mTc-MEB uptake in the presence of inhibitor [3]: marginal effects

Compound: CO[C@H]1/C=C/O[C@@]2(C)Oc3c(C)c(O)c4c(O)c(cc(O)c4c3C2=O)NC(=O)/C(C)=C\C=C\[C@H](C)[C@H](O)[C@@H](C)[C@@H](O)[C@@H](C)[C@H](OC(C)=O)[C@@H]1C [rifamycin SV]
- initial 3H-E217G uptake in the presence of inhibitor [4]: 51.5 % of control
- initial 99mTc-MEB uptake in the presence of inhibitor [2]: 20.7 % of control
- initial 3H-E217G uptake in the presence of inhibitor [5]: 15.5 % of control
- initial 99mTc-MEB uptake in the presence of inhibitor [3]: 35.4 % of control

Compound: COc1cc2c(cc1OC)CN(CCc1ccc(NC(=O)c3cccc4c(=O)c5cccc(OC)c5[nH]c34)cc1)CC2 [GF120918, N-(4-[2-(1,2,3,4-tetrahydro-6,7-dimethoxy-2-isoquinolinyl)ethyl]-phenyl)-9,10-dihydro-5-methoxy-9-oxo-4-acridine carboxamide]
- effect on 99mTc-MIBI BEI and in vitro Clbiliary (biliary excretion) [6]: ablated; also recorded: inhibited completely
- increase in hepatocellular accumulation (cells only) of 99mTc-MIBI [6]: ~ 2 fold
- decrease of 99mTc-MIBI basolateral efflux ([7]; rat SCH, GF120918 20μM): ~ 2.3 fold
- decrease of 99mTc-MIBI canalicular efflux ([7]; rat SCH, GF120918 20μM): 1.5 fold
- decrease of 99mTc-MIBI basolateral efflux ([8]; human SCH, GF120918 20μM): ~ 2.9 fold
- decrease of 99mTc-MIBI canalicular efflux ([8]; human SCH, GF120918 20μM): 2.1 fold

Compound: CN(C)C(=O)CCSC(SCCC(=O)O)c1cccc(/C=C/c2ccc3ccc(Cl)cc3n2)c1 (stereo not shown) [MK571, MK-571 sodium salt]
- Ki [9]: 600 nM
- effect of inhibitor on 3H-PAH uptake [10]: not significantly influenced

Compound: CC1(C)[C@@H](O[C@H]2O[C@H](C(=O)O)[C@@H](O)[C@H](O)[C@H]2O[C@@H]2O[C@H](C(=O)O)[C@@H](O)[C@H](O)[C@H]2O)CC[C@]2(C)[C@H]3C(=O)C=C4[C@@H]5C[C@@](C)(C(=O)O)CC[C@]5(C)CC[C@@]4(C)[C@]3(C)CC[C@@H]12 [glycyrrhizic acid]
- reduction of 14C-TEA uptake compared to control [1]: 62.1%
- initial 14C-TEA uptake in the presence of inhibitor [1]: 37.9 % of control
- initial 99mTc-MEB uptake in the presence of inhibitor [2]: 39.5 % of control
- initial 3H-E217G uptake in the presence of inhibitor [5]: 23.8 % of control

Compound: CCN1/C(=C/c2ccc3ccccc3[n+]2CC)C=Cc2ccccc21.[I-] [decynium 22]
- initial 14C-TEA uptake in the presence of inhibitor [11]: 54.2 % of control
- initial 99mTc-MEB uptake in the presence of inhibitor [2]: marginal effects
- initial 99mTc-MEB uptake in the presence of inhibitor [3]: marginal effects

Compound: C[C@]12CC[C@@H]3c4ccc(O)cc4CC[C@H]3[C@@H]1CC[C@@H]2O[C@@H]1O[C@H](C(=O)O)[C@@H](O)[C@H](O)[C@H]1O [^3H-E217G, Estradiol-17-β-D-glucuronide]
- linear range of uptake [12]: 2.5 min

Compound: CC[N+](CC)(CC)CC [^14C-TEA, tetraethylammonium]
- linear range of uptake [13]: 5 min

Compound: Cc1cc(C)c(NC(=O)CN(CC(=O)[O-])CC(=O)[O-])c(C)c1Br.Cc1cc(C)c(NC(=O)CN(CC(=O)[O-])CC(=O)[O-])c(C)c1Br.[99Tc+4] [^99mTc-MEB, ^99mTechnetium-mebrofenin]
- basolateral efflux over 20 min [14, 17]: 31.8±6.2 % of total preloaded mass
- canalicular efflux over 20 min [14, 17]: negligible; also recorded: completely ablated
- hepatocellular content in cell lysate at the end of the 20-min efflux experiment, Rat TR- ([14]; day 4 TR- rat SCH, n=3): 78.8 ± 13.2% of the total substrate mass preloaded
- dose recovered in the liver [15]: ~ 95%
- linear range of uptake [13]: 1.5 min
- basolateral efflux over 20 min [7, 18]: 25.0±6.7 % of total preloaded mass
- canalicular efflux over 20 min [7, 18]: 15.3±5.7 % of total preloaded mass
- hepatocellular content in cell lysate at the end of the 20-min efflux experiment, Rat Inhibitor ([7]; day 4 WT rat SCH, Inhibitor = 100μM MK571 for 99mTc-MEB and 20μM GF120918 for 99mTc-MIBI): 63.4 ± 4.8% of the total substrate mass preloaded
- fraction of basolateral efflux ([7]; rat SCH): 62.0 % of total efflux
- fraction of canalicular efflux ([7]; rat SCH): 38.0 % of total efflux
- total efflux ([7]; rat SCH, 20-min efflux study design): 40.3±5.4%
- dose recovered in bile ([16]; 2.3mCi dose intravenously, healthy human subjects, within 180 min): ~ 84%
- dose recovered in urine ([16]; after 24 hours in humans): ~ 1.5 % of the dose
- dose taken up by the liver ([16]; humans): More than 98%
- hepatic excretion half-life ([16]; humans): 16 min
- canalicular efflux, human compared to rat SCH ([8]; 20-min efflux): ~ 3 fold
- hepatocellular content in cell lysate at the end of the 20-min efflux experiment, Human Inhibitor ([8]; day 7 human SCH, Inhibitor = 100μM MK571 for 99mTc-MEB and 20μM GF120918 for 99mTc-MIBI): 27.7 ± 0.4% of the total substrate mass preloaded
- fraction of basolateral efflux ([8]; human SCH): 26.7 % of total efflux
- fraction of canalicular efflux ([8]; human SCH): 73.3 % of total efflux
- total efflux ([8]; human SCH, 20-min efflux study design): 62.4±8.0%
- basolateral efflux over 20 min [8, 19]: 16.7±0.6 % of total preloaded mass
- canalicular efflux over 20 min [8, 19]: 45.8±8.6 % of total preloaded mass
